Results taken from ChEMBL document CHEMBL4007382 (Eur J Med Chem, 2017).

Experiments:
Mus musculus [1] = test: Cardiotoxicity in Kunming mouse assessed as change in heart rate at 20 mg/kg, ip measured after 29 mins by electrocardiogram (reference value: -47.2 +/- 24.77); type: toxicity, organism-based; conditions: in vivo
Mus musculus [2] = test: Cardiotoxicity in Kunming mouse assessed as change in heart rate at 20 mg/kg, ip measured after 9 mins by electrocardiogram (reference value: -31.96 +/- 17.01); type: toxicity, organism-based; conditions: in vivo, 0.15 h
Mus musculus [3] = test: Cardiotoxicity in Kunming mouse assessed as change in heart rate at 20 mg/kg, ip measured after 13 mins by electrocardiogram (reference value: -37.85 +/- 14.54); type: toxicity, organism-based; conditions: in vivo
Mus musculus [4] = test: Cardiotoxicity in Kunming mouse assessed as change in heart rate at 20 mg/kg, ip measured after 28 mins by electrocardiogram (reference value: -49.06 +/- 20.71); type: toxicity, organism-based; conditions: in vivo
Mus musculus [5] = test: Cardiotoxicity in Kunming mouse assessed as change in heart rate at 20 mg/kg, ip measured after 22 mins by electrocardiogram (reference value: -41.94 +/- 12.51); type: toxicity, organism-based; conditions: in vivo
Mus musculus [6] = test: Cardiotoxicity in Kunming mouse assessed as change in heart rate at 20 mg/kg, ip measured after 20 mins by electrocardiogram (reference value: -40.16 +/- 13.12); type: toxicity, organism-based; conditions: in vivo
Mus musculus [7] = test: Cardiotoxicity in Kunming mouse assessed as change in heart rate at 20 mg/kg, ip measured after 7 mins by electrocardiogram (reference value: -25.9 +/- 22.08); type: toxicity, organism-based; conditions: in vivo
Mus musculus [8] = test: Cardiotoxicity in Kunming mouse assessed as change in heart rate at 20 mg/kg, ip measured after 34 mins by electrocardiogram (reference value: -35 +/- 23.88); type: toxicity, organism-based; conditions: in vivo
Mus musculus [9] = test: Cardiotoxicity in Kunming mouse assessed as change in heart rate at 20 mg/kg, ip measured after 32 mins by electrocardiogram (reference value: -43.48 +/- 20.81); type: toxicity, organism-based; conditions: in vivo
Mus musculus [10] = test: Cardiotoxicity in Kunming mouse assessed as change in heart rate at 20 mg/kg, ip measured after 4 mins by electrocardiogram (reference value: -13.79 +/- 13.4); type: toxicity, organism-based; conditions: in vivo
Mus musculus [11] = test: Cardiotoxicity in Kunming mouse assessed as change in heart rate at 20 mg/kg, ip measured after 17 mins by electrocardiogram (reference value: -38.32 +/- 10.76); type: toxicity, organism-based; conditions: in vivo
Mus musculus [12] = test: Cardiotoxicity in Kunming mouse assessed as change in heart rate at 20 mg/kg, ip measured after 24 mins by electrocardiogram (reference value: -44.48 +/- 12.38); type: toxicity, organism-based; conditions: in vivo, 0.4 h
Mus musculus [13] = test: Cardiotoxicity in Kunming mouse assessed as change in heart rate at 20 mg/kg, ip measured after 30 mins by electrocardiogram (reference value: -43.78 +/- 22.71); type: toxicity, organism-based; conditions: in vivo, 0.5 h
Mus musculus [14] = test: Cardiotoxicity in Kunming mouse assessed as change in heart rate at 20 mg/kg, ip measured after 12 mins by electrocardiogram (reference value: -40.39 +/- 20.17); type: toxicity, organism-based; conditions: in vivo, 0.2 h
Mus musculus [15] = test: Cardiotoxicity in Kunming mouse assessed as change in heart rate at 20 mg/kg, ip measured after 2 mins by electrocardiogram (reference value: -16.36 +/- 11.14); type: toxicity, organism-based; conditions: in vivo
Mus musculus [16] = test: Cardiotoxicity in Kunming mouse assessed as change in heart rate at 20 mg/kg, ip measured after 10 mins by electrocardiogram (reference value: -34.85 +/- 19.78); type: toxicity, organism-based; conditions: in vivo
Cholinesterase [17] = biological target: T1, Cholinesterase (Homo sapiens, UniProt P06276); test: Irreversible inhibition of human plasma BuChE assessed as second order carbamylation rate constant using S-butyrylthiocholine iodide as substrate preincubated up to 45 mins followed by substrate addition measured after 5 mins
T1 sequence (P06276 whole entry): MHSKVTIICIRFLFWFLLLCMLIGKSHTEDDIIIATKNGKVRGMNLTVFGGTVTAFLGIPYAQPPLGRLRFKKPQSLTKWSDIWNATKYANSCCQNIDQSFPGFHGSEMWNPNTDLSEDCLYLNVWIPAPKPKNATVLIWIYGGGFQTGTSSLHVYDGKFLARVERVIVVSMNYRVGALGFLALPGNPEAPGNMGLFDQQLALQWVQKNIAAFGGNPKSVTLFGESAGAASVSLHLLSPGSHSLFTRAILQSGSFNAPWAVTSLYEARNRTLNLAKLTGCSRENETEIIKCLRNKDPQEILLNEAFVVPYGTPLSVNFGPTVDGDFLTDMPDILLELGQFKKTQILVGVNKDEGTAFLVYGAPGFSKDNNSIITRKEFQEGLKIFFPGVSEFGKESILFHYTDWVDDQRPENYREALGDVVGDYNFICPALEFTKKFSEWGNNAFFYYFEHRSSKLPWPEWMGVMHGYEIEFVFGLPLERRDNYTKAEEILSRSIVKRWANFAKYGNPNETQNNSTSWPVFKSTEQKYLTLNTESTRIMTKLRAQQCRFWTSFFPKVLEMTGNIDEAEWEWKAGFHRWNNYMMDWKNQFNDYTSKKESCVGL
Summary of the method: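 Diluted human plasma BChE was preincubated for 1–45 min with inhibitor at 5×10^-9, 1×10^-8, 2.5×10^-8 and 5×10^-8 M. Residual Ellman activity with BTCh at pH 8 was normalised to a water control. kobs came from a one-phase exponential fit; k_I1 came from the slope of kobs versus concentration.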

Mus musculus [18] = test: Cardiotoxicity in Kunming mouse assessed as change in heart rate at 20 mg/kg, ip measured after 35 mins by electrocardiogram (reference value: -31.81 +/- 27.31); type: toxicity, organism-based; conditions: in vivo
Mus musculus [19] = test: Cardiotoxicity in Kunming mouse assessed as change in heart rate at 20 mg/kg, ip measured after 3 mins by electrocardiogram (reference value: -14.4 +/- 19.94); type: toxicity, organism-based; conditions: in vivo, 0.05 h
Mus musculus [20] = test: Cardiotoxicity in Kunming mouse assessed as change in heart rate at 20 mg/kg, ip measured after 23 mins by electrocardiogram (reference value: -44.9 +/- 14.57); type: toxicity, organism-based; conditions: in vivo
Mus musculus [21] = test: Cardiotoxicity in Kunming mouse assessed as change in heart rate at 20 mg/kg, ip measured after 5 mins by electrocardiogram (reference value: -14.06 +/- 24.25); type: toxicity, organism-based; conditions: in vivo
Cholinesterase [22] = biological target: T1, Cholinesterase; test: Inhibition of human plasma BuChE using S-butyrylthiocholine iodide as substrate preincubated for 60 mins followed by substrate addition measured after 5 mins by Ellman's method
Summary of the method: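 Source was plasma from heparinised blood of one healthy donor, centrifuged at 1000 × g for 20 min at 25°C, stored at -80°C and diluted 150X. Ellman assay at pH 8 and 37°C with 60 min preincubation and seven inhibitor concentrations in water, 5×10^-8 to 5×10^-10 M. Triplicates.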

Mus musculus [23] = test: Cardiotoxicity in Kunming mouse assessed as change in heart rate at 20 mg/kg, ip measured after 21 mins by electrocardiogram (reference value: -40.23 +/- 16.21); type: toxicity, organism-based; conditions: in vivo, 0.35 h
Mus musculus [24] = test: Cardiotoxicity in Kunming mouse assessed as change in heart rate at 20 mg/kg, ip measured after 15 mins by electrocardiogram (reference value: -35.14 +/- 24.5); type: toxicity, organism-based; conditions: in vivo, 0.25 h
Mus musculus [25] = test: Cardiotoxicity in Kunming mouse assessed as change in heart rate at 20 mg/kg, ip measured after 19 mins by electrocardiogram (reference value: -38.67 +/- 13.91); type: toxicity, organism-based; conditions: in vivo
Acetylcholinesterase [26] = biological target: Acetylcholinesterase (Homo sapiens, UniProt P22303); test: Inhibition of human erythrocytes AChE using S-acetylthiocholine iodide as substrate preincubated for 60 mins followed by substrate addition measured after 5 mins by Ellman's method
Sequence of Acetylcholinesterase (Homo sapiens, UniProt P22303) (P22303 whole entry): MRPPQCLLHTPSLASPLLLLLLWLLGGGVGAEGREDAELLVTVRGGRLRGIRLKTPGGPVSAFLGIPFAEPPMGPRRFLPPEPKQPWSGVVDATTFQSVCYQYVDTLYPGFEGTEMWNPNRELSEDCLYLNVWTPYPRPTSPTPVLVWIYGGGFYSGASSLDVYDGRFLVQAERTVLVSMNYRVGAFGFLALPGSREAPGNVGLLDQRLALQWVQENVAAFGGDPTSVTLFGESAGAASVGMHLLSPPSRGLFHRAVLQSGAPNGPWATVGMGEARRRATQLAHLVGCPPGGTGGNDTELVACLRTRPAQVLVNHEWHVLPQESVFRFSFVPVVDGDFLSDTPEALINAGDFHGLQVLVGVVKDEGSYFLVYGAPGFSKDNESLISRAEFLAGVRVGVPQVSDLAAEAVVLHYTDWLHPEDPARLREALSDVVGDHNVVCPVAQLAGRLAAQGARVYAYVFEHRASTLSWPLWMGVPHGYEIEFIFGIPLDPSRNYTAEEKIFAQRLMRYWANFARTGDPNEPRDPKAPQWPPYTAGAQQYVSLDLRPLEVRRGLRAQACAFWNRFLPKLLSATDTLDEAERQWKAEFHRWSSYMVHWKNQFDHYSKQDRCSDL

Mus musculus [27] = test: Cardiotoxicity in Kunming mouse assessed as change in heart rate at 20 mg/kg, ip measured after 26 mins by electrocardiogram (reference value: -46.48 +/- 17.52); type: toxicity, organism-based; conditions: in vivo
Mus musculus [28] = test: Cardiotoxicity in Kunming mouse assessed as change in heart rate at 20 mg/kg, ip measured after 36 mins by electrocardiogram (reference value: -32.32 +/- 25.52); type: toxicity, organism-based; conditions: in vivo, 0.6 h
Mus musculus [29] = test: Cardiotoxicity in Kunming mouse assessed as change in heart rate at 20 mg/kg, ip measured after 11 mins by electrocardiogram (reference value: -35.4 +/- 11.4); type: toxicity, organism-based; conditions: in vivo
Mus musculus [30] = test: Cardiotoxicity in Kunming mouse assessed as change in heart rate at 20 mg/kg, ip measured after 31 mins by electrocardiogram (reference value: -42.8 +/- 29.79); type: toxicity, organism-based; conditions: in vivo
Acetylcholinesterase [31] = biological target: Acetylcholinesterase (Electrophorus electricus, UniProt O42275); test: Inhibition of electric eel AChE using S-acetylthiocholine iodide as substrate preincubated for 60 mins followed by substrate addition measured after 5 mins by Ellman's method
Sequence of Acetylcholinesterase (Electrophorus electricus, UniProt O42275) (O42275 whole entry): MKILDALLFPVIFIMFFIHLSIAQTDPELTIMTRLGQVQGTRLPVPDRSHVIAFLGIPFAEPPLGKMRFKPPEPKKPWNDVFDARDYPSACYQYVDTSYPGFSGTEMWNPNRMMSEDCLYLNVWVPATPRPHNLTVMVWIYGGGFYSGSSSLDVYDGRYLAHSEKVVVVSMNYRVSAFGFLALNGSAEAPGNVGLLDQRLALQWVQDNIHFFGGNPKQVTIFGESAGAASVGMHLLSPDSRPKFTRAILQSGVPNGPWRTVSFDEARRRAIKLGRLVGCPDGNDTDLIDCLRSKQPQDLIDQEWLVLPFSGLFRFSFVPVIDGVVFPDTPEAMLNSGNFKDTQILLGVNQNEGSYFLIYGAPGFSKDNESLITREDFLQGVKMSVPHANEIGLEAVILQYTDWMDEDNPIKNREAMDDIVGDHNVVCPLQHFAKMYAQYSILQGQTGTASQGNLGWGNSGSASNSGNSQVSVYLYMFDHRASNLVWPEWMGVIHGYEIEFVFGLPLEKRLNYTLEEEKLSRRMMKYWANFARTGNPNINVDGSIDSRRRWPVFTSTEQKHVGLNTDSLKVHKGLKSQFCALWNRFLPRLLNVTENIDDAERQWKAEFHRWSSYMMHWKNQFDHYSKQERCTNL

Structure (SMILES)	Activity (Mus musculus [1])	Activity (Mus musculus [2])	Activity (Mus musculus [3])	Activity (Mus musculus [4])	Activity (Mus musculus [5])	Activity (Mus musculus [6])	Activity (Mus musculus [7])	Activity (Mus musculus [8])	Activity (Mus musculus [9])	Activity (Mus musculus [10])	Activity (Mus musculus [11])	Activity (Mus musculus [12])	Activity (Mus musculus [13])	Activity (Mus musculus [14])	Activity (Mus musculus [15])	Activity (Mus musculus [16])	Ki (Cholinesterase [17])	Activity (Mus musculus [18])	Activity (Mus musculus [19])	Activity (Mus musculus [20])	other results
CN(C)C(=O)Oc1cc(OC(=O)N(C)C)cc(C(O)CNC(C)(C)C)c1 (stereo not drawn) [BAMBUTEROL]	-23.87 bpm	0.55 bpm	15.31 bpm	-15.03 bpm	48.65 bpm	34.4 bpm	16.59 bpm	-6.04 bpm	-2.09 bpm	3.77 bpm	45.59 bpm	29.39 bpm	-20.41 bpm	15.49 bpm	-2.66 bpm	-0.24 bpm	77.7 ×10⁵ /M/min	-2.92 bpm	2.1 bpm	48.77 bpm	Activity (Mus musculus [21]): 17.67 bpm; IC50 (Cholinesterase [22]): 0.00429 µM; Activity (Mus musculus [23]): 32.75 bpm; Activity (Mus musculus [24]): 53.3 bpm; Activity (Mus musculus [25]): 38.36 bpm; IC50 (Acetylcholinesterase [26]): > 10 µM; Activity (Mus musculus [27]): 11.92 bpm; Activity (Mus musculus [28]): -26.54 bpm; Activity (Mus musculus [29]): 5.19 bpm; Activity (Mus musculus [30]): -13.49 bpm; IC50 (Acetylcholinesterase [31]): > 100 µM
CCC(C)(C)NCC(O)c1cc(OC(=O)N(C)C)cc(OC(=O)N(C)C)c1.Cl (stereo not drawn)	-37.74 bpm	-34.87 bpm	-43.71 bpm	-37.58 bpm	-41.75 bpm	-40.62 bpm	-33.53 bpm	-37.47 bpm	-36.77 bpm	-26.67 bpm	-40.25 bpm	-42.92 bpm	-36.5 bpm	-46.97 bpm	-21.23 bpm	-40.41 bpm	60 ×10⁵ /M/min	-37.47 bpm	-22.65 bpm	-41.98 bpm	Activity (Mus musculus [21]): -28.9 bpm; IC50 (Cholinesterase [22]): 0.00728 µM; Activity (Mus musculus [23]): -41.83 bpm; Activity (Mus musculus [24]): -49.12 bpm; Activity (Mus musculus [25]): -41.43 bpm; IC50 (Acetylcholinesterase [26]): > 10 µM; Activity (Mus musculus [27]): -42.44 bpm; Activity (Mus musculus [28]): -36.32 bpm; Activity (Mus musculus [29]): -42.6 bpm; Activity (Mus musculus [30]): -37.65 bpm; IC50 (Acetylcholinesterase [31]): > 100 µM
CCN(C)C(=O)Oc1cc(OC(=O)N(C)CC)cc(C(O)CNC(C)(C)CC)c1.Cl (stereo not drawn)	-5.1 bpm	-5.8 bpm	-3.93 bpm	-7.52 bpm	0.05 bpm	0.13 bpm	-3.03 bpm	-5.5 bpm	-1.37 bpm	2.55 bpm	4.98 bpm	3.13 bpm	-1.5 bpm	-4.45 bpm	-1.28 bpm	-6.25 bpm	73.3 ×10⁵ /M/min	-11.4 bpm	0.93 bpm	0.52 bpm	Activity (Mus musculus [21]): 0.25 bpm; IC50 (Cholinesterase [22]): 0.00712 µM; Activity (Mus musculus [23]): 0.05 bpm; Activity (Mus musculus [24]): -2.32 bpm; Activity (Mus musculus [25]): 2.88 bpm; IC50 (Acetylcholinesterase [26]): > 10 µM; Activity (Mus musculus [27]): -0.88 bpm; Activity (Mus musculus [28]): -25.47 bpm; Activity (Mus musculus [29]): -8.17 bpm; Activity (Mus musculus [30]): 1.28 bpm; IC50 (Acetylcholinesterase [31]): > 100 µM
